This is a sample that favours compounds with a hit; in the whole collection about 2.6% have one here.
MT stabilizer = microtubule stabilizers in HeLa cells, primary screen, imaging, high-content imaging; HeLa tubulin immunostaining HCS, 24 h; share of cells brighter than vehicle mean+2SD; AID 2205, 2009; % tubulin-high responders, % at 10 µM; actives 0.83% (n = 200,000);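 active = plate Z-score above 3 for both tubulin-high and condensed-nucleus cell shares, with cell loss under 80%, at 10 µM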;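 note: anti alpha tubulin signal scored within the nucleus-defined area of each cell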
NPY Y2 blocker = NPY-Y2 receptor antagonists, primary screen, cell-based; actives 0.99% (n = 140,000); AID 793, 2007; NPY-Y2 expressing cells, antagonist mode; inhibition, % at 2.7 µM; in the data active = inhibition above about 17%
Target sequence (P49146 whole entry, looked up): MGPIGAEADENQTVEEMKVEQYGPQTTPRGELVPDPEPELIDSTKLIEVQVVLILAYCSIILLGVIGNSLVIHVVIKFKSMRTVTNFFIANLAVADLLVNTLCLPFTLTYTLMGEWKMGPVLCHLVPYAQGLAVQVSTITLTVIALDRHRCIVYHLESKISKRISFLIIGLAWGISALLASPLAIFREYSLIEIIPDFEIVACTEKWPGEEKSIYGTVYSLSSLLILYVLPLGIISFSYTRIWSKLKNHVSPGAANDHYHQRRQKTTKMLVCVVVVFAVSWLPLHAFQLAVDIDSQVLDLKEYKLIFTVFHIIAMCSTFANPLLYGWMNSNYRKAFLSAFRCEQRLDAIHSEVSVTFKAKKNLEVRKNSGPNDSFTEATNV
NPY-Y2 PAM-ag = NPY-Y2 potentiators or agonists, primary screen, cell-based; Neuropeptide Y receptor type 2 (Homo sapiens), P49146; actives 0.45% (n = 220,000); activation, % at 3.6 µM; cells expressing NPY-Y2, potentiator/agonist read-out; AID 1359, 2008; in the data active = activation above about 27%;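 note: cells stimulated with NPY near EC25 plus isoproterenol at EC100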
b-catenin transl = modulators of beta-catenin nuclear translocation, primary screen, imaging, HeLa cells, immunofluorescence, high-content | actives 0.3% (n = 190,000) | nuclear translocation activity, % at 5 µM;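 active = nuclear translocation activity above 50% at 5 µM, with a well cell count of 50 or more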;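 note: per-cell ratio of nuclear to cytoplasmic median beta-catenin stain intensity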
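Test system: HeLa cells, endogenous beta-catenin; Compound: single 5 µM dose plus 0.02–20 µM confirmation series; Times: compound exposure 24 h at 37°C; Signal: fluorescence imaging of beta-catenin antibody stain plus DAPI; Read-out: % activation, nuclear-to-cytoplasmic median beta-catenin signal ratio per cell.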
NPY-Y1 PAM-ag = NPY-Y1 receptor potentiators or agonists, primary screen, cell-based; activation, % at 3.6 µM; actives 0.37% (n = 220,000); NPY-Y1 expressing cells, potentiator/agonist activation; in the data active = activation above about 33%, passing the limit was not always enough;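 note: cells stimulated with NPY at EC10 then isoproterenol at EC100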
Target sequence (P25929 whole entry, looked up): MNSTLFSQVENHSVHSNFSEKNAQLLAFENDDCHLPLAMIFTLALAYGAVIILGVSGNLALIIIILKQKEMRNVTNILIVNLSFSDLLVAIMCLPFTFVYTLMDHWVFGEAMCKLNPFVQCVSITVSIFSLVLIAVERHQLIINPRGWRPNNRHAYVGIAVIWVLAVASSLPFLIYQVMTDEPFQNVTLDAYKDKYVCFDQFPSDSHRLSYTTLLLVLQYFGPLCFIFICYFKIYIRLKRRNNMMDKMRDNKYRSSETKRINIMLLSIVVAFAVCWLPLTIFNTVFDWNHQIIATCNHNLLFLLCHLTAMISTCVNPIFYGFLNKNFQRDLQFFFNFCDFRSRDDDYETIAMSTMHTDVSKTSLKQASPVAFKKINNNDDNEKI
NPY-Y1 antag = NPY-Y1 receptor antagonists, primary screen, cell-based; HEK293-CNG Y1 cells, membrane potential fluorescence; NPY at EC95, then isoproterenol; inhibition, % at 3.6 µM; AID 1040, 2008; actives 1% (n = 200,000); Neuropeptide Y receptor type 1 (Homo sapiens), P25929;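 active = inhibition above the campaign mean inhibition of all tested compounds plus 3 SD, cut at about 20% in these data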
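Material: HEK293 Y1/CNG channel cell line | Also added: NPY (25 nM), isoproterenol (1 µM), Ro 20-1724 (25 µM) | Compound: One concentration, 3.6 µM, in 0.4% DMSO | Schedule: 3 h dye uptake, 1 h room-temperature compound, 45 min post-isoproterenol | Signal: Membrane-potential fluorescent dye readout | Read-out: % inhibition of NPY effect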
NPY1 antag ctr = NPY-Y1 receptor antagonists, selectivity check, counter-screen for NPY-Y2 antagonist project, cell-based; shares compounds with NPY Y2 blocker; actives 19% (n = 710); inhibition, % at 3.6 µM; cell-based NPY-Y1 antagonism counterscreen; AID 1256, 2008; in the data active = inhibition above about 20%;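 note: cells challenged with NPY then isoproterenol with cAMP sensed through a CNG channel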
NPY2 antag conf = NPY-Y2 receptor antagonists, retest of hits, confirmation, HEK293-CNG cells, membrane potential fluorescence, triplicate; shares compounds with NPY Y2 blocker; HEK293 NPY-Y2 CNG channel; inhibition, % at 2.8 µM; actives 32% (n = 710); AID 1257, 2008;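 active = mean inhibition of triplicate wells above the hit cutoff set in the primary screen, cut at about 17% in these data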
Each line names hits and unclear results; the compound was inactive in the other large screens (follow-up assays come after a bar, where shown).

COc1ccccc1OCc1nc(C#N)c(N2CC(C)CC(C)C2)o1 (centres undefined)	NPY Y2 blocker 17.9 (no result: b-catenin transl) | NPY1 antag ctr inactive | NPY2 antag conf inactive
CCc1cccc(CC)c1NC(=O)COC(=O)c1ccccc1-c1nc2ccccc2s1	NPY Y2 blocker 19.7 | NPY1 antag ctr inactive | NPY2 antag conf 21.2
CN1CCC(Oc2ccccc2Sc2ccccc2)CC1	NPY Y2 blocker 17.6 | NPY1 antag ctr inactive | NPY2 antag conf 21.9
CC(C)c1ccc(NC(=O)c2snc3ccc(Cl)cc23)cc1	NPY Y2 blocker 26.1 | NPY1 antag ctr inactive | NPY2 antag conf inactive
COc1ccc(N2C(=S)NC3c4cc(Cl)ccc4OC2(C)C3C(=O)N(C)C)cc1 (centres undefined)	none (no result: NPY Y2 blocker)
COc1ccccc1CNC(=O)CSc1ccc(C)cc1	NPY Y2 blocker 27.8 | NPY1 antag ctr inactive | NPY2 antag conf inactive
C(#Cc1ccccc1)C[N+]1(CC#Cc2cccc3ccccc23)CCCC1	NPY Y2 blocker 17.8 | NPY1 antag ctr inactive | NPY2 antag conf inactive
COc1ccc(C(=O)N(Cc2ccco2)Cc2cc3cc(C)ccc3[nH]c2=O)cc1OC	none (no result: b-catenin transl)
COc1ccc(/C=N/NC(=O)CN(CCc2ccccc2)S(=O)(=O)c2ccc(NC(C)=O)cc2)cc1OC	NPY Y2 blocker 18.0 | NPY1 antag ctr inactive | NPY2 antag conf 44.5
COc1ccc(C(C(=O)NC2CCCC2)N(C(=O)c2ccoc2C)c2ccc(C)cc2)cc1 (centres undefined)	NPY Y2 blocker 18.6 | NPY1 antag ctr inactive | NPY2 antag conf inactive
CCCCCCNS(=O)(=O)c1ccc(NC(=O)C2CCCO2)cc1 (centres undefined)	NPY Y2 blocker 31.2 | NPY1 antag ctr inactive | NPY2 antag conf 29.2
O=C(C1CCN(S(=O)(=O)c2ccccc2F)CC1)N1CCc2ccccc2C1	none (no result: NPY Y2 blocker)
COC(=O)c1cc(-c2ccc(OC)c(OC)c2)on1	NPY Y2 blocker 28.1 | NPY1 antag ctr 27.6 | NPY2 antag conf 50.2
CCOc1ccc(C(CC(=O)O)NC(=O)c2cccs2)cc1OC (centres undefined)	none (no result: NPY Y2 blocker)
O=C(NC1CCN(C(=O)c2cccs2)CC1)c1ccccc1	none (no result: MT stabilizer, NPY Y2 blocker, NPY-Y1 antag)
COc1ccc(C(=O)C(CN2CCOCC2)c2ccccc2)cc1F (centres undefined)	NPY Y2 blocker 17.3 | NPY1 antag ctr inactive | NPY2 antag conf inactive
Cc1ccc(OCCNc2ccc(C(F)(F)F)cc2[N+](=O)[O-])cc1	NPY Y2 blocker 21.3 | NPY1 antag ctr inactive | NPY2 antag conf inactive
O=C(CSc1nnc(Nc2ccccc2)s1)NN1C(=O)NC2(CCCCC2)C1=O	none
CCOC(=O)N1CCN(C(=O)c2cnn3c(C(F)F)cc(-c4ccc(C)cc4)nc23)CC1	NPY Y2 blocker 17.2 | NPY1 antag ctr inactive | NPY2 antag conf inactive
Nc1nonc1C(=O)NCCNCc1ccccc1OCc1ccccc1F	none
CC(C)N1CCN(Cc2cccn2-c2nccs2)CC1CCO (centres undefined)	none (no result: NPY Y2 blocker)
CC(C)C(C)NC(=O)CN1C(=O)NC2(CCCc3ccccc32)C1=O (centres undefined)	none (no result: NPY Y2 blocker)
COc1cccc(CN2CCN(S(=O)(=O)c3ccc(Br)cc3)CC2)c1	none
COc1ccc(/C=N/NC(=O)CCOc2ccccc2C)cc1OC	NPY Y2 blocker 35.0 (no result: b-catenin transl) | NPY1 antag ctr inactive | NPY2 antag conf inactive
CCCn1nnnc1NC(=O)COc1ccc(CC)cc1	NPY Y2 blocker 17.6 | NPY1 antag ctr inactive | NPY2 antag conf inactive
O=C(NCc1ccc2c(c1)OCO2)c1cc(-c2ccccc2Cl)on1	NPY Y2 blocker 22.4 | NPY1 antag ctr inactive | NPY2 antag conf inactive
COc1cc2c(cc1OC)-c1cc(NC3CC3)nc(=O)n1CC2	none
CC1CCCC(NC(=O)COC(=O)CSc2ccc3ccccc3c2)C1C (centres undefined)	NPY Y2 blocker 18.8 (no result: b-catenin transl) | NPY1 antag ctr 28.1 | NPY2 antag conf 21.6
CC(C)Cn1c(N)c(C(=O)NCC2CCCO2)c2nc3ccccc3nc21 (centres undefined)	NPY Y2 blocker 19.6 | NPY1 antag ctr inactive | NPY2 antag conf inactive
N#Cc1c(NCCN)nc(NCc2ccccc2)c2c1CCN(Cc1ccccc1)C2	none
O=C1CSC(c2nn(-c3ccccc3)cc2-c2cc3ccccc3oc2=O)N1Cc1ccco1 (centres undefined)	NPY Y2 blocker 18.1 | NPY1 antag ctr inactive | NPY2 antag conf inactive
O=C(c1ccco1)N(CCC(c1ccccc1)c1ccco1)Cc1ccccc1 (centres undefined)	NPY Y2 blocker 18.4 | NPY1 antag ctr inactive | NPY2 antag conf inactive
CCOC(=O)CSc1ncc(OC)c(Sc2ccc(Cl)cc2)n1	NPY Y2 blocker 21.3 (no result: b-catenin transl) | NPY1 antag ctr inactive | NPY2 antag conf inactive
Nc1nc(CN2CCN(c3cccc(Cl)c3)CC2)nc(N2CCCc3ccccc32)n1	none
CCSc1nnc(NC(=O)Cc2cc(OC)c(OC)c(OC)c2)s1	none (no result: NPY Y2 blocker)
O=C(N/N=C/c1ccccc1)c1n[nH]c2c1CCCC2	none (no result: NPY Y2 blocker)
COC(=O)c1ccc(OC)c(CSc2nnc(COc3cccc(C)c3)o2)c1	NPY Y2 blocker 23.1 | NPY1 antag ctr inactive | NPY2 antag conf inactive
Cc1cc(C)n(C(=O)CNC(=O)COc2ccccc2)n1	none (no result: b-catenin transl)
ClCC1NCC(c2ccccc2Cl)c2c1[nH]c1ccccc21 (centres undefined)	none (no result: NPY Y2 blocker)
CC(C)NC(=O)CSc1nncn1-c1ccccc1	NPY Y2 blocker 18.2 | NPY1 antag ctr inactive | NPY2 antag conf inactive
CC(C)CCC(C)N=Cc1c(O)n(Cc2ccccc2)c(=O)c2ccccc12 (centres undefined)	NPY Y2 blocker 21.3 | NPY1 antag ctr 26.6 | NPY2 antag conf 20.8
CN(C)c1ccc(/C=N/NC(=O)CN(c2cccc(Cl)c2)S(C)(=O)=O)cc1Br	none
CCN(CC(=O)NCc1ccc(Cl)cc1)C(=O)c1ccc(S(=O)(=O)N(C)C)cc1	none (no result: NPY Y2 blocker)
Cc1nc2ccc(NC(=O)NCCCO)cc2s1	none
COC(=O)c1ccc(CSc2nc3sc4c(c3c(=O)n2C)CCCC4)o1	NPY Y2 blocker 18.5 | NPY1 antag ctr inactive | NPY2 antag conf 18.9

Source: PubChem (several laboratories)
